From ChEMBL document CHEMBL4043093, “2-Oxo-3, 4-dihydropyrimido[4, 5-d]pyrimidinyl derivatives as new irreversible pan fibroblast growth factor receptor (FGFR) inhibitors” (Eur J Med Chem, 2017)

What was measured:
[1] = target: TRAF2 and NCK-interacting protein kinase (Homo sapiens) (UniProt Q9UKE5); assay: Inhibition of wild-type human partial length TNIK (D4 to K311 residues) expressed in Escherichia coli BL21 assessed as residual activity at 1000 nM after 30 mins by Kinomescan method relative to control
[2] = target: Serine/threonine-protein kinase TAO2 (Homo sapiens) (UniProt Q9UL54); assay: Inhibition of wild-type human partial length TAOK2 (M1 to A320 residues) expressed in HEK293 cells assessed as residual activity at 1000 nM after 30 mins by Kinomescan method relative to control; format: cell-based
[3] = target: G protein-coupled receptor kinase 4 (Homo sapiens) (UniProt P32298); assay: Inhibition of wild-type human full length GRK4 (M1 to C578 residues) expressed in Escherichia coli BL21 assessed as residual activity at 1000 nM after 30 mins by Kinomescan method relative to control
In short: (§1)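 Single-concentration screen at 1 µM across a 456-kinase KINOMEscan panel. The read-out is Percent Control for each kinase.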

[4] = target: Cyclin-dependent kinase 5 (Homo sapiens) (UniProt Q00535); assay: Inhibition of wild-type human full length CDK5 (M1 to P292 residues) expressed in Escherichia coli BL21 assessed as residual activity at 1000 nM after 30 mins by Kinomescan method relative to control
In short: (§2)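 Single-point screen at a fixed 1 µM, run within a 456-kinase DiscoveRx KINOMEscan panel. Each kinase's read-out is Percent Control, i.e. signal relative to a control without compound. Hits were scored by a Percent Control < 35 cut-off, and an S(35) selectivity score was calculated across the non-mutant kinases.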

[5] = target: Serine/threonine-protein kinase PRP4 homolog (Homo sapiens) (UniProt Q13523); assay: Inhibition of wild-type human partial length PRP4 (D657 to I1007 residues) expressed in Escherichia coli BL21 assessed as residual activity at 1000 nM after 30 mins by Kinomescan method relative to control
[6] = target: VEGFR2 (vascular endothelial growth factor receptor 2) (Homo sapiens, UniProt P35968); assay: Inhibition of wild-type human partial length VEGFR2 (R787 to P1253 residues) expressed in HEK293 cells assessed as residual activity at 1000 nM after 30 mins by Kinomescan method relative to control; format: cell-based; details: read-out: Activity
[7] = target: Inhibitor of nuclear factor kappa-B kinase subunit alpha (Homo sapiens) (UniProt O15111); assay: Inhibition of wild-type human full length IKK-alpha (M1 to E745 residues) expressed in HEK293 cells assessed as residual activity at 1000 nM after 30 mins by Kinomescan method relative to control; format: cell-based; in short: as §1
[8] = test system: Tyrosine-protein kinase ABL1 (Homo sapiens), P00519 [H396P]; assay: Inhibition of human phosphorylated ABL1 H396P mutant (S229 to K512 residues) expressed in HEK293 cells assessed as residual activity at 1000 nM after 30 mins by Kinomescan method relative to control; format: cell-based; in short: as §2
[9] = target: TGF-beta receptor type-2 (Homo sapiens) (UniProt P37173); assay: Inhibition of wild-type human partial length TGFBR2 (I218 to K567 residues) expressed in Escherichia coli BL21 assessed as residual activity at 1000 nM after 30 mins by Kinomescan method relative to control
[10] = target: Dual specificity protein kinase CLK3 (Homo sapiens) (UniProt P49761); assay: Inhibition of wild-type human full length CLK3 (M1 to R490 residues) expressed in Escherichia coli BL21 assessed as residual activity at 1000 nM after 30 mins by Kinomescan method relative to control; in short: as §2
[11] = target: Dual specificity mitogen-activated protein kinase kinase 6 (Homo sapiens) (UniProt P52564); assay: Inhibition of wild-type human partial length MEK6 (K36 to D334 residues) expressed in Escherichia coli BL21 assessed as residual activity at 1000 nM after 30 mins by Kinomescan method relative to control
[12] = target: Bone morphogenetic protein receptor type-1A (Homo sapiens) (UniProt P36894); assay: Inhibition of wild-type human partial length BMPR1A (Q214 to I532 residues) expressed in Escherichia coli BL21 assessed as residual activity at 1000 nM after 30 mins by Kinomescan method relative to control
[13] = target: Serine/threonine-protein kinase RIO3 (Homo sapiens) (UniProt O14730); assay: Inhibition of wild-type human full length RIOK3 (M1 to E519 residues) expressed in Escherichia coli BL21 assessed as residual activity at 1000 nM after 30 mins by Kinomescan method relative to control
[14] = target: Aurora kinase C (Homo sapiens) (UniProt Q9UQB9); assay: Inhibition of wild-type human full length AURKC (M1 to S275 residues) expressed in Escherichia coli BL21 assessed as residual activity at 1000 nM after 30 mins by Kinomescan method relative to control; in short: as §2
[15] = target: Phosphatidylinositol 5-phosphate 4-kinase type-2 beta (Homo sapiens) (UniProt P78356); assay: Inhibition of wild-type human full length PIP5K2B (M1 to T416 residues) expressed in Escherichia coli BL21 assessed as residual activity at 1000 nM after 30 mins by Kinomescan method relative to control
In short: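 Single-concentration screen at 1 µM against a 456-kinase panel (KINOMEscan). Read-out is Percent Control for each kinase. Across the 403 non-mutant kinases, an S(35) selectivity score was derived as the fraction of kinases with Percent Control < 35.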

[16] = target: Serine/threonine-protein kinase Nek4 (Homo sapiens) (UniProt P51957); assay: Inhibition of wild-type human full length NEK4 (M1 to F841 residues) expressed in HEK293 cells assessed as residual activity at 1000 nM after 30 mins by Kinomescan method relative to control; format: cell-based; in short: as §1
[17] = test system: Phosphatidylinositol 4,5-bisphosphate 3-kinase catalytic subunit alpha isoform (Homo sapiens), P42336 [E545K]; assay: Inhibition of human partial length PIK3CA E545K mutant (R108 to N1068 residues) expressed in HEK293 cells assessed as residual activity at 1000 nM after 30 mins by Kinomescan method relative to control; format: cell-based
In short: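 KINOMEscan binding panel of 456 kinases, with the test compound at a single concentration of 1 µM. Read-out is Percent Control.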

[18] = target: Serine/threonine-protein kinase WNK3 (Homo sapiens) (UniProt Q9BYP7); assay: Inhibition of wild-type human partial length WNK3 (M1 to D434 residues) expressed in HEK293 cells assessed as residual activity at 1000 nM after 30 mins by Kinomescan method relative to control; format: cell-based
[19] = target: PDGFRB (platelet-derived growth factor receptor beta) (Homo sapiens, UniProt P09619); assay: Inhibition of wild-type human partial length PDGFRB (V582 to Y1009 residues) expressed in Escherichia coli BL21 assessed as residual activity at 1000 nM after 30 mins by Kinomescan method relative to control; details: read-out: Activity
[20] = target: Serine/threonine-protein kinase BRSK2 (Homo sapiens) (UniProt Q8IWQ3); assay: Inhibition of wild-type human full length BRSK2 (M1 to L674 residues) expressed in Escherichia coli BL21 assessed as residual activity at 1000 nM after 30 mins by Kinomescan method relative to control; in short: as §2

Chain of Bone morphogenetic protein receptor type-1A (Homo sapiens) (P36894 whole entry, the tested form may be a part): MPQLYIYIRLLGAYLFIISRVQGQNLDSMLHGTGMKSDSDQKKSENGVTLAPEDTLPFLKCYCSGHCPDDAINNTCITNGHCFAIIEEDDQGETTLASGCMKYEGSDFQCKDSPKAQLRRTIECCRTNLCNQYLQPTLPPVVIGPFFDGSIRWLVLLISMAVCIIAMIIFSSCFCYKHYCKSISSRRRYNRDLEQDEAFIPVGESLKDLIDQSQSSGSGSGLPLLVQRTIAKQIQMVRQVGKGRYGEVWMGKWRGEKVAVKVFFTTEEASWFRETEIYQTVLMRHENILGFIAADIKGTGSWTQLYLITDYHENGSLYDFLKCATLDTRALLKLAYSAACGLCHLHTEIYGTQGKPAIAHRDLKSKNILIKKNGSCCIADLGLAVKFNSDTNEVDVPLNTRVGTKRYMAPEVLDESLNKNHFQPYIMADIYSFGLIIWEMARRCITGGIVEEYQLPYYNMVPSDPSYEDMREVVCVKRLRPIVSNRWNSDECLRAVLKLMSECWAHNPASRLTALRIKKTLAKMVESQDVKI
Chain of Serine/threonine-protein kinase Nek4 (Homo sapiens) (P51957 whole entry, looked up, the tested form may be a part, canonical isoform): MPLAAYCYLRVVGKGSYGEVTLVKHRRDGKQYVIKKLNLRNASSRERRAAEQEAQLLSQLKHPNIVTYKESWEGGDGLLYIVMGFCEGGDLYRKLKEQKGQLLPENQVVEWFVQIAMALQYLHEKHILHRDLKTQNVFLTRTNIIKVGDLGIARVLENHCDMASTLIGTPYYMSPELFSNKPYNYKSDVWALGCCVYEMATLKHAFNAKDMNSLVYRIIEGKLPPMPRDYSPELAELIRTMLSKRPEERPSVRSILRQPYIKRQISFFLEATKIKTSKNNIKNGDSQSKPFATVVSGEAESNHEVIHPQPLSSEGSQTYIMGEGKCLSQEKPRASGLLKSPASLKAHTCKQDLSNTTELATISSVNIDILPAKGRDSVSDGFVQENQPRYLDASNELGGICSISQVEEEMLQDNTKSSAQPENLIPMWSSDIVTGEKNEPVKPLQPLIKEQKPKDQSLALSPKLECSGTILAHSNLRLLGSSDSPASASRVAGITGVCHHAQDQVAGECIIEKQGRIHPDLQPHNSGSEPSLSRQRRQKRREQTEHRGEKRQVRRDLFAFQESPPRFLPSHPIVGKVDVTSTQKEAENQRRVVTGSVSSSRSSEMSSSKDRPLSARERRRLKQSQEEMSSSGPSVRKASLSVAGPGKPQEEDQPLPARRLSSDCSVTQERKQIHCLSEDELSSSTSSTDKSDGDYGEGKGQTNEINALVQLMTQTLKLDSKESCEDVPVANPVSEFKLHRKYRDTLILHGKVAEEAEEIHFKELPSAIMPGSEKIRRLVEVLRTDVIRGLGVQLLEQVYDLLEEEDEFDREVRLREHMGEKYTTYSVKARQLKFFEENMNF
Chain of Serine/threonine-protein kinase RIO3 (Homo sapiens) (O14730 whole entry, the tested form may be a part): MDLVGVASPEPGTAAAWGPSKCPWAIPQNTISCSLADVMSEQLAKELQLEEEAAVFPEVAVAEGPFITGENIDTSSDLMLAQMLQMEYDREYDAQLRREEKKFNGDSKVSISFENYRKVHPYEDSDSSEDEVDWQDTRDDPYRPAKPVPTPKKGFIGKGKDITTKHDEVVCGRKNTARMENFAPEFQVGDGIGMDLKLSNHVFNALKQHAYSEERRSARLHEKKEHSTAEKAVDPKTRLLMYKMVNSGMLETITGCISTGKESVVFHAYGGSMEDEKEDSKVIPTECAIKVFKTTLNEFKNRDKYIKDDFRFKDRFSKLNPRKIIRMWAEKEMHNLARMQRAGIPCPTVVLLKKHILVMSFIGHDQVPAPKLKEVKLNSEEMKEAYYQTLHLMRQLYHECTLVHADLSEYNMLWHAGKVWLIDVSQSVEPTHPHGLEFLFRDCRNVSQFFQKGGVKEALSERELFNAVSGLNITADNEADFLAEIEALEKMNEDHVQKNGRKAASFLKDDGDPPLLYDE
Chain of TGF-beta receptor type-2 (Homo sapiens) (P37173 whole entry, the tested form may be a part): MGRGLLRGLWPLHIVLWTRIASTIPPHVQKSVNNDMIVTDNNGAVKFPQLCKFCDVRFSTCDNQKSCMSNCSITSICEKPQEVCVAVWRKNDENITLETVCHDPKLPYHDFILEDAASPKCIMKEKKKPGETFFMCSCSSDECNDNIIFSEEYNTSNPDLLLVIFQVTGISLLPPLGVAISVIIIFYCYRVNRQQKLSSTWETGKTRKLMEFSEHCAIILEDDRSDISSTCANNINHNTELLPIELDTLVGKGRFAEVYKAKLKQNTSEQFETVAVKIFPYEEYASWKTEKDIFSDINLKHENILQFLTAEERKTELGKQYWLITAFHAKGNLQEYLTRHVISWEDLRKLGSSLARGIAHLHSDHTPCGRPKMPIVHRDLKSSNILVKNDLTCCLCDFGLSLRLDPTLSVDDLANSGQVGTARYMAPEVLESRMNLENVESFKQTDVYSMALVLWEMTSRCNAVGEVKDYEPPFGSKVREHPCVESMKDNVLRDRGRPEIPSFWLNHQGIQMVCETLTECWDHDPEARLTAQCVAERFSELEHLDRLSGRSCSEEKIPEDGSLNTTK
Chain of Dual specificity protein kinase CLK3 (Homo sapiens) (P49761 whole entry, looked up, the tested form may be a part): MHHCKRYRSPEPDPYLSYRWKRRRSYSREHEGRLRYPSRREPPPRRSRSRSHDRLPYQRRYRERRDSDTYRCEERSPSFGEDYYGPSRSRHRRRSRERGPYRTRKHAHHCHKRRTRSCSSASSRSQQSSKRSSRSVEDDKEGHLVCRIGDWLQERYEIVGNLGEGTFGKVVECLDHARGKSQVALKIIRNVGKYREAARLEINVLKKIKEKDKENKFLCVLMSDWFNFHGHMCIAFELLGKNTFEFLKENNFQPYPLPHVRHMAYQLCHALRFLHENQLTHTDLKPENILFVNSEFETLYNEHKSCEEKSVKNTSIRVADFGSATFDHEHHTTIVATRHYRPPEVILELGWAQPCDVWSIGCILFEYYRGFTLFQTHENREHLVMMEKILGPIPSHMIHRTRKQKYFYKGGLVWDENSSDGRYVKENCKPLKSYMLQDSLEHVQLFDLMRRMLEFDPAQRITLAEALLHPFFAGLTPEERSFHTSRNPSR
Chain of Phosphatidylinositol 5-phosphate 4-kinase type-2 beta (Homo sapiens) (P78356 whole entry, the tested form may be a part): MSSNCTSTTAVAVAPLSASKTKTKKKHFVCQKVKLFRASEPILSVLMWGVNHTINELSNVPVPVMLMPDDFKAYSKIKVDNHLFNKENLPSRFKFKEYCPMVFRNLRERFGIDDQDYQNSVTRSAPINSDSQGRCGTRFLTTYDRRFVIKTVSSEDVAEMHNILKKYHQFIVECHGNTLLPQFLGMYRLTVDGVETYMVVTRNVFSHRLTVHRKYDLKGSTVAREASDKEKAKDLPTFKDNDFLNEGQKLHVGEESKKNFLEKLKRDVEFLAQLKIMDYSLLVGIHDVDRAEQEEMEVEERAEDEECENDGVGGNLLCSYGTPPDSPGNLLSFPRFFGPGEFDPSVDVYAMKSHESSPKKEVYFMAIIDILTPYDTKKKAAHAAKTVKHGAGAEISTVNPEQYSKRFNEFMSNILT
Chain of Serine/threonine-protein kinase TAO2 (Homo sapiens) (Q9UL54 whole entry, the tested form may be a part): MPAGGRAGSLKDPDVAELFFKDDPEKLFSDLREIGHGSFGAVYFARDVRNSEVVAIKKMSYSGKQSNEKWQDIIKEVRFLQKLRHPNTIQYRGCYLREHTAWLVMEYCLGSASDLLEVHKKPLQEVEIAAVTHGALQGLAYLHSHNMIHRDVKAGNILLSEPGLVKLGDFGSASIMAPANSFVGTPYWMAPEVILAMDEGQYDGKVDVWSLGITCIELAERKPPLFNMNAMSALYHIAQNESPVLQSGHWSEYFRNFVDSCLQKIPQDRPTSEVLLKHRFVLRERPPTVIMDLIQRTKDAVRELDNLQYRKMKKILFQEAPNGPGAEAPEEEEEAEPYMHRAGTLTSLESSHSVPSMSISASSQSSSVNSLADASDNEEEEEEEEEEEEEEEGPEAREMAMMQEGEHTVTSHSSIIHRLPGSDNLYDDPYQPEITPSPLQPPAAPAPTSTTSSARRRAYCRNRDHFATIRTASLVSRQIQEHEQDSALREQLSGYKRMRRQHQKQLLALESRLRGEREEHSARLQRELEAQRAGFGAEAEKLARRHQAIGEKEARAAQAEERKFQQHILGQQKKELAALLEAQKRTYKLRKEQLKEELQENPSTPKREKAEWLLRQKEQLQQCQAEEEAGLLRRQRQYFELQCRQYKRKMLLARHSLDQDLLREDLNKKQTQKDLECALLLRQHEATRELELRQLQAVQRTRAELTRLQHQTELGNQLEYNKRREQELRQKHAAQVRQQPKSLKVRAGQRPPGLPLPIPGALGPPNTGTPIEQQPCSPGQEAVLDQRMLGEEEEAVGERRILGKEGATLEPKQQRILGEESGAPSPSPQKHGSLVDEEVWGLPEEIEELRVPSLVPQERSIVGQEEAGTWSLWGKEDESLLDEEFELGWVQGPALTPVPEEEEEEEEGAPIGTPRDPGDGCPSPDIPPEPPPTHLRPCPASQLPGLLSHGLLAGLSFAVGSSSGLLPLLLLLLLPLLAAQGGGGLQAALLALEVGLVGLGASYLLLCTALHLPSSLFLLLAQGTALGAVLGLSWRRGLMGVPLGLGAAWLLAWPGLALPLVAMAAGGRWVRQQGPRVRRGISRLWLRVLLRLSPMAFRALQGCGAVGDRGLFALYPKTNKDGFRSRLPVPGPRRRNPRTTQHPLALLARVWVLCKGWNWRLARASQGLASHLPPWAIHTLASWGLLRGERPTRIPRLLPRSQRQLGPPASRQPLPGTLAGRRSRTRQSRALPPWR
Chain of Aurora kinase C (Homo sapiens) (Q9UQB9 whole entry, the tested form may be a part): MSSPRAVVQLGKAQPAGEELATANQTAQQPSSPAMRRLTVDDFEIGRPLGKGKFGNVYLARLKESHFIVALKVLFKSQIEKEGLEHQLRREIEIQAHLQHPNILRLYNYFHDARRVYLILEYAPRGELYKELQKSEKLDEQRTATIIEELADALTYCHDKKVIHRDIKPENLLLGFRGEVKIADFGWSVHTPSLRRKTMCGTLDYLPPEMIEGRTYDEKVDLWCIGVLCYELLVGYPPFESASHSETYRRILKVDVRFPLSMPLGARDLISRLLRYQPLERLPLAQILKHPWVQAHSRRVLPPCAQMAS

COc1cc(OC)c(Cl)c(N2Cc3cnc(Nc4ccc(F)cc4)nc3N(C3CCN(C(=O)/C=C/CN(C)C)CC3)C2=O)c1Cl
Activity [1]: 94%
Activity [2]: 6.2%
Activity [3]: 78%
Activity [4]: 100%
Activity [5]: 92%
activity at 0.5 h, 1 µM [6]: 7.3%
Activity [7]: 95%
Activity [8]: 42%
Activity [9]: 91%
Activity [10]: 100%
Activity [11]: 92%
Activity [12]: 100%
Activity [13]: 97%
Activity [14]: 100%
Activity [15]: 100%
Activity [16]: 100%
Activity [17]: 99%
Activity [18]: 86%
activity at 0.5 h, 1 µM [19]: 1.5%
Activity [20]: 99%
